Assay results as given in ChEMBL document CHEMBL2202974 (J Med Chem, 2011).

Experiments:
[1] = test system: Brain; assay: Drug uptake in NOP knockout mouse brain at 0.6 nM after 120 mins by autoradiographic analysis; assay type: ADME, tissue-based
[2] = test system: Brain; assay: Drug uptake in 129/S6 mouse brain at 0.6 nM after 120 mins by autoradiographic analysis; assay type: ADME, tissue-based
[3] = test system: Plasma; assay: Drug metabolism in SB612111-pretreated monkey plasma assessed as radiometabolite formation at 4.9 to 6.6 mCi, iv administered as bolus dose 10 mins post SB612111-treatment up to 100 mins; assay type: ADME, organism-based, Macaca mulatta; conditions: rhesus monkey, in vivo
[4] = test system: Plasma; assay: Drug metabolism in monkey plasma assessed as radiometabolite formation at 4.9 to 6.6 mCi, iv administered as bolus dose up to 100 mins; assay type: ADME, organism-based, Macaca mulatta; conditions: rhesus monkey, in vivo
[5] = test system: Plasma; assay: Metabolic stability in SB612111-pretreated monkey plasma at 4.9 to 6.6 mCi, iv administered as bolus dose 10 mins post SB612111-treatment up to 100 mins; assay type: ADME, organism-based, Macaca mulatta; conditions: rhesus monkey, in vivo
In short: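 Preblock scans were run in the same anesthetized (ketamine, isoflurane) rhesus monkeys about 3 h after the baseline scan. Plasma was extracted into acetonitrile, and the supernatant was analysed by HPLC to give the percentage of radioactivity present as unchanged radioligand over time.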

[6] = Fraction unbound in monkey plasma; assay type: ADME, cell-free, Macaca mulatta; conditions: rhesus monkey
In short: (§1)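 Plasma free fraction of the radioligand measured in vitro. Monkey: 3 samples from each of two monkeys (n = 6). Human: pooled plasma, three samples from each of two subjects.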

[7] = Fraction unbound in human plasma; assay type: ADME, cell-free; in short: as §1
[8] = Metabolic stability in monkey plasma at 4.9 to 6.6 mCi, iv administered as bolus dose up to 100 mins; assay type: ADME, organism-based, Macaca mulatta; conditions: rhesus monkey, read-out: Stability
In short: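 For baseline scans, male rhesus monkeys were immobilized with ketamine and kept under 1–3% isoflurane. Plasma sampled during the scan was extracted into acetonitrile, and the supernatant was analysed by HPLC for the parent fraction.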

[9] = Metabolic stability in monkey blood for 0.5 hrs; assay type: ADME, tissue-based, Macaca mulatta; conditions: rhesus monkey, read-out: Stability
In short: (§2)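 The [11C]-labelled radioligand was incubated in vitro in monkey whole blood or monkey plasma for 0.5 h at room temperature. Stability was expressed as the percentage of radioactivity remaining as unchanged radioligand (n = 6).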

[10] = Metabolic stability in monkey plasma for 0.5 hrs; assay type: ADME, cell-free, Macaca mulatta; conditions: rhesus monkey, read-out: Stability; in short: as §2
[11] = Chemical stability of the compound in sodium phosphate buffer after 2 hrs at pH 7.4; assay type: physicochemical; conditions: read-out: Stability
[12] = Drug uptake in monkey lateral temporal cortex at 6.2 mCi, iv administered as bolus dose followed by naloxone-treatment at 37 mins measured at 120 mins by PET imaging analysis; assay type: ADME, organism-based, Macaca mulatta; conditions: rhesus monkey, in vivo, 2 h
In short: (§3)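 Anesthetised rhesus monkey given iv bolus of radioligand; a high dose of naloxone was given at 37 min after radioligand. PET regional time-activity curves were expressed as %SUV.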

[13] = Drug uptake in monkey amygdala at 6.2 mCi, iv administered as bolus dose followed by naloxone-treatment at 37 mins measured at 120 mins by PET imaging analysis; assay type: ADME, organism-based, Macaca mulatta; conditions: rhesus monkey, in vivo, 2 h; in short: as §3
[14] = Drug uptake in monkey caudate at 6.2 mCi, iv administered as bolus dose followed by naloxone-treatment at 37 mins measured at 120 mins by PET imaging analysis; assay type: ADME, organism-based, Macaca mulatta, Caudate nucleus; conditions: rhesus monkey, in vivo, 2 h; in short: as §3
[15] = Drug uptake in monkey cerebellum at 6.2 mCi, iv administered as bolus dose followed by naloxone-treatment at 37 mins measured at 120 mins by PET imaging analysis; assay type: ADME, organism-based, Macaca mulatta; conditions: rhesus monkey, in vivo, 2 h; in short: as §3
[16] = Drug uptake in monkey hypothalamus at 6.2 mCi, iv administered as bolus dose followed by naloxone-treatment at 37 mins measured at 120 mins by PET imaging analysis; assay type: ADME, organism-based, Macaca mulatta; conditions: rhesus monkey, in vivo, 2 h; in short: as §3
[17] = Drug uptake in monkey lateral temporal cortex at 6.2 mCi, iv administered as bolus dose followed by SB612111-treatment at 40 mins measured at 100 mins by PET imaging analysis; assay type: ADME, organism-based, Macaca mulatta; conditions: rhesus monkey, in vivo
In short: (§4)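 Anesthetised rhesus monkey given iv bolus of radioligand; the NOP antagonist was given at 40 min after radioligand to test displacement. PET regional time-activity curves were expressed as %SUV.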

[18] = Drug uptake in monkey amygdala at 6.2 mCi, iv administered as bolus dose followed by SB612111-treatment at 40 mins measured at 100 mins by PET imaging analysis; assay type: ADME, organism-based, Macaca mulatta; conditions: rhesus monkey, in vivo; in short: as §4
[19] = Drug uptake in monkey caudate at 6.2 mCi, iv administered as bolus dose followed by SB612111-treatment at 40 mins measured at 100 mins by PET imaging analysis; assay type: ADME, organism-based, Macaca mulatta, Caudate nucleus; conditions: rhesus monkey, in vivo; in short: as §4
[20] = Drug uptake in monkey cerebellum at 6.2 mCi, iv administered as bolus dose followed by SB612111-treatment at 40 mins measured at 100 mins by PET imaging analysis; assay type: ADME, organism-based, Macaca mulatta; conditions: rhesus monkey, in vivo; in short: as §4
[21] = Drug uptake in monkey hypothalamus at 6.2 mCi, iv administered as bolus dose followed by SB612111-treatment at 40 mins measured at 100 mins by PET imaging analysis; assay type: ADME, organism-based, Macaca mulatta; conditions: rhesus monkey, in vivo; in short: as §4
[22] = Drug uptake in SB612111-pretreated monkey lateral temporal cortex at 4.92 to 6.6 mCi, iv administered at 10 mins post SB612111-treatment measured from 10 to 120 mins by PET imaging analysis; assay type: ADME, organism-based, Macaca mulatta; conditions: rhesus monkey, in vivo
[23] = Drug uptake in SB612111-pretreated monkey amygdala at 4.92 to 6.6 mCi, iv administered at 10 mins post SB612111-treatment measured from 10 to 120 mins by PET imaging analysis; assay type: ADME, organism-based, Macaca mulatta; conditions: rhesus monkey, in vivo
[24] = Drug uptake in SB612111-pretreated monkey caudate at 4.92 to 6.6 mCi, iv administered at 10 mins post SB612111-treatment measured from 10 to 120 mins by PET imaging analysis; assay type: ADME, organism-based, Macaca mulatta, Caudate nucleus; conditions: rhesus monkey, in vivo
[25] = Drug uptake in SB612111-pretreated monkey cerebellum at 4.92 to 6.6 mCi, iv administered at 10 mins post SB612111-treatment measured from 10 to 120 mins by PET imaging analysis; assay type: ADME, organism-based, Macaca mulatta; conditions: rhesus monkey, in vivo
[26] = Drug uptake in SB612111-pretreated monkey hypothalamus at 4.92 to 6.6 mCi, iv administered at 10 mins post SB612111-treatment measured from 10 to 120 mins by PET imaging analysis; assay type: ADME, organism-based, Macaca mulatta; conditions: rhesus monkey, in vivo
[27] = Drug uptake in SB612111-pretreated monkey lateral temporal cortex at 4.92 to 6.6 mCi, iv administered at 10 mins post SB612111-treatment measured within 10 mins by PET imaging analysis; assay type: ADME, organism-based, Macaca mulatta; conditions: rhesus monkey, in vivo
[28] = Drug uptake in SB612111-pretreated monkey amygdala at 4.92 to 6.6 mCi, iv administered at 10 mins post SB612111-treatment measured within 10 mins by PET imaging analysis; assay type: ADME, organism-based, Macaca mulatta; conditions: rhesus monkey, in vivo
[29] = Drug uptake in SB612111-pretreated monkey caudate at 4.92 to 6.6 mCi, iv administered at 10 mins post SB612111-treatment measured within 10 mins by PET imaging analysis; assay type: ADME, organism-based, Macaca mulatta, Caudate nucleus; conditions: rhesus monkey, in vivo
[30] = Drug uptake in SB612111-pretreated monkey cerebellum at 4.92 to 6.6 mCi, iv administered at 10 mins post SB612111-treatment measured within 10 mins by PET imaging analysis; assay type: ADME, organism-based, Macaca mulatta; conditions: rhesus monkey, in vivo
[31] = Drug uptake in SB612111-pretreated monkey hypothalamus at 4.92 to 6.6 mCi, iv administered at 10 mins post SB612111-treatment measured within 10 mins by PET imaging analysis; assay type: ADME, organism-based, Macaca mulatta; conditions: rhesus monkey, in vivo
[32] = Drug uptake in monkey lateral temporal cortex at 4.92 to 6.6 mCi, iv administered as bolus dose measured at 120 mins by PET imaging analysis; assay type: ADME, organism-based, Macaca mulatta; conditions: rhesus monkey, in vivo, 2 h
[33] = Drug uptake in monkey amygdala at 4.92 to 6.6 mCi, iv administered as bolus dose measured at 120 mins by PET imaging analysis; assay type: ADME, organism-based, Macaca mulatta; conditions: rhesus monkey, in vivo, 2 h
[34] = Drug uptake in monkey caudate at 4.92 to 6.6 mCi, iv administered as bolus dose measured at 120 mins by PET imaging analysis; assay type: ADME, organism-based, Macaca mulatta, Caudate nucleus; conditions: rhesus monkey, in vivo, 2 h
[35] = Drug uptake in monkey cerebellum at 4.92 to 6.6 mCi, iv administered as bolus dose measured at 120 mins by PET imaging analysis; assay type: ADME, organism-based, Macaca mulatta; conditions: rhesus monkey, in vivo, 2 h
[36] = Drug uptake in monkey hypothalamus at 4.92 to 6.6 mCi, iv administered as bolus dose measured at 120 mins by PET imaging analysis; assay type: ADME, organism-based, Macaca mulatta; conditions: rhesus monkey, in vivo, 2 h
[37] = Drug uptake in monkey lateral temporal cortex at 4.92 to 6.6 mCi, iv administered as bolus dose measured up to 20 mins by PET imaging analysis; assay type: ADME, organism-based, Macaca mulatta; conditions: rhesus monkey, in vivo
[38] = Drug uptake in monkey amygdala at 4.92 to 6.6 mCi, iv administered as bolus dose measured up to 20 mins by PET imaging analysis; assay type: ADME, organism-based, Macaca mulatta; conditions: rhesus monkey, in vivo
[39] = Drug uptake in monkey caudate at 4.92 to 6.6 mCi, iv administered as bolus dose measured up to 20 mins by PET imaging analysis; assay type: ADME, organism-based, Macaca mulatta, Caudate nucleus; conditions: rhesus monkey, in vivo
[40] = Drug uptake in monkey cerebellum at 4.92 to 6.6 mCi, iv administered as bolus dose measured up to 20 mins by PET imaging analysis; assay type: ADME, organism-based, Macaca mulatta; conditions: rhesus monkey, in vivo
[41] = Drug uptake in monkey hypothalamus at 4.92 to 6.6 mCi, iv administered as bolus dose measured up to 20 mins by PET imaging analysis; assay type: ADME, organism-based, Macaca mulatta; conditions: rhesus monkey, in vivo

SMILES: [11CH3]NC(=O)[C@@H](Cc1ccccc1F)CN1CCC2(CC1)OCCc1cc(F)sc12
- Drug uptake [1]: Not Active
- Drug uptake [2]: Active
- Drug metabolism [3]: Active
- Drug metabolism [4]: Active
- Stability [5]: 94.9%
- fraction unbound [6]: 0.113
- fraction unbound [7]: 0.11
- remaining at 100 min [8]: 94.9%
- remaining at 0.5 h [9]: 100%
- remaining at 0.5 h [10]: 99.9%
- remaining at 2 h [11]: 98.9%
- Drug uptake [12]: Not Active
- Drug uptake [13]: Not Active
- Drug uptake [14]: Not Active
- Drug uptake [15]: Not Active
- Drug uptake [16]: Not Active
- Drug uptake [17]: Not Active
- Drug uptake [18]: Not Active
- Drug uptake [19]: Not Active
- Drug uptake [20]: Not Active
- Drug uptake [21]: Not Active
- Drug uptake [22]: Not Active
- Drug uptake [23]: Not Active
- Drug uptake [24]: Not Active
- Drug uptake [25]: Not Active
- Drug uptake [26]: Not Active
- Drug uptake [27]: Active
- Drug uptake [28]: Active
- Drug uptake [29]: Active
- Drug uptake [30]: Active
- Drug uptake [31]: Active
- Drug uptake [32]: Not Active
- Drug uptake [33]: Not Active
- Drug uptake [34]: Not Active
- Drug uptake [35]: Not Active
- Drug uptake [36]: Not Active
- Drug uptake [37]: Active
- Drug uptake [38]: Active
- Drug uptake [39]: Active
- Drug uptake [40]: Active
- Drug uptake [41]: Active
